# Assay results from different studies.
# Compare with care: the assays were run in different laboratories.
# CYP3A7: Cytochrome P450 3A7 (CYP3A7, Homo sapiens, UniProt P24462)
SMILES,tested on,test,system,conditions,measurement,value
O=C(c1ccc(F)cc1F)N1CCC(NCCSC(c2ccc(F)cc2)c2ccc(F)cc2)CC1,,metabolic stability,"mouse, liver microsomes","10 µM, 1 h, pH 7.4",compound remaining,~30%
Cc1ncc2n1-c1ccc(Cl)cc1C(c1ccccc1F)=NC2,,metabolic stability,"Sprague-Dawley rat, hepatocytes","1 µM, 4 h",compound remaining,0.3%
Cc1ncc2n1-c1ccc(Cl)cc1C(c1ccccc1F)=NC2,,metabolic stability,"male rat, liver microsomes","1 µM, 30 min",compound remaining,< 7%
O=C(O)C(F)(F)C(F)(F)C(F)(F)C(F)(F)C(F)(F)C(F)(F)C(F)(F)F,CYP3A7,"enzyme activity, inhibitor",,"10 µM, pH 7.4",inhibition,16.3%
CCCCCC/C=C/CC(=O)O[C@@]12[C@H](OC(=O)c3ccccc3)[C@@H](C)[C@@]3(O)[C@@H](C=C(CO)C[C@]4(O)C(=O)C(C)=C[C@@H]34)[C@@H]1C2(C)C,MT4,"cell growth or viability, ATP luminescence",,,CC50,> 7 µM
COC(=O)N[C@H](C(=O)NN(CC[C@@]1(Cc2ccccc2)C(=O)N([C@H]2c3ccccc3C[C@H]2O)C[C@@H]1O)Cc1ccc(-c2ccncc2)cc1)C(C)(C)C,MT4,"cell growth or viability, XTT",,5 days,CC50,> 50 µM
C=C(C)[C@@]12O[C@@]3(/C=C/C=C/CCCCC)O[C@@H]1[C@@H]1[C@@H]4O[C@]4(CO)[C@@H](O)[C@]4(O)C(=O)C(C)=C[C@H]4[C@@]1(O3)[C@H](C)[C@H]2OC(=O)/C=C/c1ccccc1,MT4,"cell growth or viability, ATP luminescence",,96 h,IC50,> 0.034 µM
CC[C@H](C)[C@H]1C(=O)N2CCC[C@H]2C(=O)O[C@H](C(C)(C)C)C[C@@H](C)C[C@H](O)C(C)(C)C2=N[C@@H](CCC(=O)N[C@@H](Cc3ccc(OC)cc3)C(=O)N(C)[C@@H](C)C(=O)N1C)CS2,,metabolic stability,"female CD-1 mouse, liver microsomes","1 µM, 0 h, pH 7.4",compound remaining,100%
COC(=O)N[C@H](C(=O)NN(CC[C@@]1(Cc2ccccc2)C(=O)N([C@H]2c3ccccc3C[C@H]2O)C[C@@H]1O)Cc1ccc(Br)cc1)C(C)(C)C,MT4,"cell growth or viability, XTT",,5 days,CC50,> 50 µM
C=C(C)[C@@]12O[C@@]3(/C=C/C=C/CCCCC)O[C@@H]1[C@@H]1[C@@H]4O[C@]4(CO)[C@@H](O)[C@]4(O)C(=O)C(C)=C[C@H]4[C@@]1(O3)[C@H](C)[C@H]2OC(=O)/C=C/c1ccc(O)c(OC)c1,MT4,"cell growth or viability, ATP luminescence",,96 h,IC50,> 0.034 µM
C#Cc1ccc2c(c1)C(c1ccccc1F)=N[C@@H](C)c1c(C(=O)OCC(F)(F)F)ncn1-2,,metabolic stability,"mouse, liver microsomes",20 min,compound remaining,< 5%
C=C(C)[C@@]12O[C@@]3(/C=C/C=C/CCCCC)O[C@@H]1[C@@H]1[C@@H]4O[C@]4(CO)[C@@H](O)[C@]4(O)C(=O)C(C)=C[C@H]4[C@@]1(O3)[C@H](C)[C@H]2OC(=O)/C=C/c1ccc(O)cc1,MT4,"cell growth or viability, ATP luminescence",,96 h,IC50,> 0.034 µM
O=S(=O)(O)C(F)(F)C(F)(F)C(F)(F)C(F)(F)C(F)(F)C(F)(F)C(F)(F)C(F)(F)F,CYP3A7,"enzyme activity, inhibitor, mass spectrometry",,,IC50,16.8 µM
CC[C@H](C)[C@H]1C(=O)N2CCC[C@H]2C(=O)O[C@H](C(C)(C)C)C[C@@H](C)C[C@H](O)[C@H](C)C2=N[C@@H](CCC(=O)N[C@@H](Cc3ccc(OC)cc3)C(=O)N(C)[C@@H](C)C(=O)N1C)CS2,,metabolic stability,"female CD-1 mouse, liver microsomes","1 µM, 0 h, pH 7.4",compound remaining,100%
C=C(C)[C@]12C[C@@H](COC(=O)c3ccccc3)[C@@]34OC5(O[C@@H]1[C@@H]3[C@@H]1O[C@]1(CO)[C@@H](O)[C@@]1(O)[C@H]4[C@H]([C@H](C)[C@@H]1OC(=O)c1ccccc1)[C@H](C)CCCCCC[C@H]5O)O2,MT4,"cell growth or viability, ATP luminescence",,,CC50,> 7 µM
C=C(C)[C@@]12O[C@@]3(/C=C/C=C/C=C/CCC)O[C@@H]1[C@@H]1[C@@H]4O[C@]4(CO)[C@@H](O)[C@]4(O)C(=O)C(C)=C[C@H]4[C@@]1(O3)[C@H](C)[C@H]2OC(=O)/C=C/c1ccc(O)c(OC)c1,MT4,"cell growth or viability, ATP luminescence",,96 h,IC50,> 0.034 µM
CCCCCCCCCC(=O)O[C@@]12[C@H](OC(=O)c3ccccc3)[C@@H](C)[C@]3(O)[C@@H]4C=C(C)C(=O)[C@@]4(O)[C@H](O)C(CO)=C[C@H]3[C@@H]1C2(C)C,MT4,"cell growth or viability, ATP luminescence",,,CC50,> 7 µM
C=C(C)[C@@]12O[C@@]3(/C=C/C=C/C=C/CCC)O[C@@H]1[C@@H]1[C@@H]4O[C@]4(CO)[C@@H](O)[C@]4(O)C(=O)C(C)=C[C@H]4[C@@]1(O3)[C@H](C)[C@H]2OC(=O)/C=C/c1ccccc1,MT4,"cell growth or viability, ATP luminescence",,96 h,IC50,> 0.034 µM
N=c1c2c(-c3ccccc3)c(-c3ccccc3)n(Cc3ccccc3)c2ncn1[C@H]1CC[C@H](O)CC1,,metabolic stability,"CD-1 mouse, hepatocytes","1 µM, 4 h",compound remaining,103%
C=C(C)[C@@]12O[C@@]3(/C=C/C=C/C=C/CCC)O[C@@H]1[C@@H]1[C@@H]4O[C@]4(CO)[C@@H](O)[C@]4(O)C(=O)C(C)=C[C@H]4[C@@]1(O3)[C@H](C)[C@H]2OC(=O)c1ccccc1,MT4,"cell growth or viability, ATP luminescence",,96 h,IC50,> 0.034 µM
O=S(=O)(O)C(F)(F)C(F)(F)C(F)(F)C(F)(F)C(F)(F)C(F)(F)F,CYP3A7,"enzyme activity, inhibitor",,"10 µM, pH 7.4",inhibition,29.1%
